An excerpt weighted towards active compounds, which were near 1.5% of everything screened.
NTR1 ag: agonists of human neurotensin receptor NTR1; P30989; NTR1-U2OS beta-arrestin-GFP spot imaging, agonist mode; activation, % at 20 µM; actives 0.17% (n = 330,000); AID 493036;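 active means activation at or above 40% of the spot to cytoplasm intensity ratio, with at least 20 cells analyzed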
APJ antag: APJ receptor antagonism | actives 0.32% (n = 330,000) | P35414 | inhibition, % at 20 µM | CHO-K1 APJ beta-arrestin complementation, luminescence;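 active means inhibition above about 40% at 20 µM, limit read from the data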;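 further: cells challenged with 10 nM apelin-13 agonist together with compound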
m5-HT2A agonist: agonists of mouse serotonin 5-HT2A receptor (HTR2A); P35363; CHO-K1 mHTR2A beta-arrestin complementation, luminescence; percent of 30 µM serotonin response; activation, % at 7.6 µM; actives 0.66% (n = 360,000); AID 624169;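 active means activation above a run cutoff, the mean activation of all tested compounds plus 3 SD, cut at about 14% in these data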
Target sequence (P35363 whole entry, looked up): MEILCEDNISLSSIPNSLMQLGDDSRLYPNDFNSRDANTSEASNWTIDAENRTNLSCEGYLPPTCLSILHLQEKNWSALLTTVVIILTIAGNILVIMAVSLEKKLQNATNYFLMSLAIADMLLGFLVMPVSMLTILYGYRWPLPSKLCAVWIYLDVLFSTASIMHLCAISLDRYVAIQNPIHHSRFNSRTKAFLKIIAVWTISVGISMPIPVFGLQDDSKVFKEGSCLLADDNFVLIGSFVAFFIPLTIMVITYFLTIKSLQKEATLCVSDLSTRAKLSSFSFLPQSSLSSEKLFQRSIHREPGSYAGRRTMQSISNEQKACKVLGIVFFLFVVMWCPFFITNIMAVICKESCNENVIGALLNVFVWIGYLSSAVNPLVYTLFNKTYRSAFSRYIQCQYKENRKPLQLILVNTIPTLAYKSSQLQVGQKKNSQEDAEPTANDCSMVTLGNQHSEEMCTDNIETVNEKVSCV
CXCR6 block: blocks human CXCR6 beta-arrestin recruitment. CHO-K1 PathHunter CXCR6 beta-arrestin, luminescence. actives 0.36% (n = 360,000). O00574. inhibition, % at 20 µM; in the data active means inhibition above about 34%, passing the limit was not always enough;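 further: antagonist mode with CXCL16 agonist at 10 nM final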
APJ agonist: APJ receptor agonism | AID 2520 | P35414 | actives 0.11% (n = 330,000) | CHO-K1 APJ PathHunter beta-arrestin, luminescence; 0% DMSO wells, 100% apelin | activation, % at 20 µM;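 active means activation more than six SD over the plate average, tested at 20 µM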
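Assay system – PathHunter CHO-K1 APJ (AGTRL-1) beta-arrestin reporter cells · Compound – one dose, 20 µM compound, 1% DMSO · Timing – compound 90 min 25 °C, reagent 1 h · Measured by – luminescence from split beta-galactosidase complementation, Galacton Star/Emerald II substrate · Measure – beta-arrestin recruitment to APJ as agonist activity, luminescent signal · Benchmarks – DMSO vs Apelin-13 10 nM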
CCR6 antagonist: CCR6 (human) receptor antagonism | P51684 | CHO-K1 CCR6 PathHunter beta-arrestin, luminescence, CCL20-stimulated | inhibition, % at 20 µM | actives 0.49% (n = 340,000) | AID 493098;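 active means compounds whose inhibition of the agonist-driven luminescence signal at 20 µM reaches about 50%, limit read from the data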;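 further: cells stimulated with CCL20 at 14 nM final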
OPRM1 ag: OPRM1 agonism in mouse HTR2A counterscreen. shares compounds with m5-HT2A agonist. AID 624380. actives 5.3% (n = 2,300). activation, % at 9.3 µM. U2OS OPRM1 beta-arrestin PathHunter, luminescence; DMSO 0%, DAMGO 9.3 µM 100%;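 active means mean activation above the mean of DMSO-only wells plus 3 SD, cut at about 0.5% in these data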
HTR2A ag conf: mouse HTR2A agonism confirmed | shares compounds with m5-HT2A agonist | CHO-K1 PathHunter beta-arrestin recruitment, luminescence; DMSO 0%, 30 µM serotonin 100% | activation, % at 7.6 µM | actives 19% (n = 2,300) | AID 624381;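 active means mean activation across triplicates above the hit threshold derived in the original primary screen, cut at about 15% in these data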
Numbers stand for hits; 0 = inactive; - = not tested or not shown.

SMILES	NTR1 ag	APJ antag	m5-HT2A agonist	CXCR6 block	APJ agonist	CCR6 antagonist	OPRM1 ag	HTR2A ag conf
CCOC(=O)C1(C)CCCCCN1C(=O)c1ccc(OC)cc1 (centres undefined)	-	-	16	0	-	-	0	0
Cc1ccc(C(=O)OCC(=O)NCc2cccc(Cl)c2)cc1S(=O)(=O)N1CCCCC1	0	0	17	0	0	0	0	0
OC(COc1ccc(Cl)cc1)CN1CCCCC1 (centres undefined)	0	0	0	0	0	0	-	-
CC(=O)NCC1COc2ccccc2O1 (centres undefined)	0	0	0	0	0	0	-	-
Cc1cc(C)cc(NC(=O)C(C)N2C(=O)c3ccccc3C2=O)c1 (centres undefined)	0	0	19.7	0	0	0	0	0
Cc1cc(C)cc(Cn2cc(CN3CC(N4CCN(C)CC4)CS3(=O)=O)nn2)c1 (centres undefined)	-	-	0	0	-	-	-	-
Cc1ccc(C)c2[nH]c(=O)c(CN(CCN3CCCC3)C(=O)Nc3ccc(F)cc3)cc12	0	0	16.6	0	0	0	0	0
O=C(CN(CC1CCCO1)C(=O)CNS(=O)(=O)c1ccc(F)cc1)NC1CCCC1 (centres undefined)	0	0	0	0	0	0	-	-
CC(C)c1ccc(N(CC(=O)NC(C)(C)C)C(=O)CCC(=O)Nc2nccs2)cc1	0	0	29	0	0	0	0	0
Cc1cccnc1NC(=O)CNC(=O)C12CC3CC(CC(C3)C1)C2	0	0	0	0	0	0	-	-
O=C(Nc1ccc(Cl)cc1F)c1ccc2c(c1)C(=O)N(Cc1ccncc1)C2=O	0	0	19.4	0	0	0	0	0
Cc1ccc(CN2CCN(c3ccccn3)CC2)s1	0	0	48.8	0	0	0	0	103.0
Cc1ccc(OCCC(=O)OCC(=O)Nc2ccccc2)cc1	0	0	17	0	0	0	0	0
Cc1ccccc1NC(=S)N1CCN(C(=O)c2ccco2)CC1	0	0	0	0	0	0	-	-
CC1(C)NC(=O)N(CC(=O)Nc2ccc(-n3cnnn3)cc2)C1=O	0	0	0	0	0	0	-	-
CCCCCCn1cc(CN2CC(N3CCCC3)CS2(=O)=O)nn1 (centres undefined)	-	-	20	0	-	-	0	0
CCCCn1c(N)c(N(CCC(C)C)C(=O)c2ccc([N+](=O)[O-])s2)c(=O)[nH]c1=O	0	0	18.8	0	0	0	0	0
CCNC(=O)C1(C)CCN1CCS(=O)(=O)c1ccc(C)cc1 (centres undefined)	-	-	0	0	-	-	-	-
CC(=O)C1=C(O)C(=O)OC1c1ccc(Cl)cc1 (centres undefined)	0	0	16	0	0	0	0	0
CCOC(=O)N1CCN(C(=O)c2ccc(Cl)c(NC(=O)c3cccs3)c2)CC1	0	0	0	0	0	0	-	-
CC(C)n1nnnc1C1c2ccccc2C(=O)N1Cc1ccc(F)cc1 (centres undefined)	-	-	0	0	-	-	-	-
CN(C)S(=O)(=O)c1ccc(C(=O)NCc2nnc(SCC(=O)N3CCCC3)o2)cc1	0	0	0	0	0	0	-	-
COc1ccc(NC(=O)CCNS(=O)(=O)c2ccc3[nH]c(=O)oc3c2)cc1Cl	0	0	21.6	0	0	0	0	0
Cc1ccc(-c2nnn(CC(=O)N3CCCCC3)n2)cc1	0	0	0	0	0	0	-	-
NS(=O)(=O)c1ccc(NC(=S)N2CCN(c3ccc(Cl)c(Cl)c3)CC2)cc1	0	0	35	0	0	0	0	0
COc1ccc(NC(=O)COC(=O)c2c3c(nc4ccccc24)CCCC3)cc1	0	0	0	0	0	0	-	-
CC(C)CCN(CC(=O)NCc1ccc(F)cc1)S(=O)(=O)c1ccccc1F	0	0	0	0	0	0	-	-
